Experimental data as given in ChEMBL document CHEMBL3351505, “Ultrasound-assisted synthesis of novel 1,2,3-triazoles coupled diaryl sulfone moieties by the CuAAC reaction, and biological evaluation of them as antioxidant and antimicrobial agents” (Eur J Med Chem, 2014).
≈ marks a conversion by molar mass, not a printed value. Calls of active or inactive are those of the source. The calls are words filed in the database; no cut-off is given here.

Experiments:
Pseudomonas aeruginosa [1] = assay: Antibacterial activity against Pseudomonas aeruginosa ATCC 27953 using 100 uL of test compound after 24 hrs by agar well diffusion method; assay type: functional
Method in brief: (§1)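 Agar well diffusion. Nutrient agar was spread with bacterial suspension at 1×10⁸ CFU/mL, and 10 mm wells were cut. Wells were loaded with compound solution made at 200 mg per 1 mL DMSO. Plates were incubated 24 h at 37 °C and inhibition zones were measured. DMSO served as the negative control.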

Saccharomyces cerevisiae [2] = assay: Antifungal activity against Saccharomyces cerevisiae using 100 uL of test compound after 48 hrs by agar well diffusion method; assay type: functional
Method in brief: as §1, with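 “Sabouraud dextrose” for “Nutrient”, “yeast or fungal” for “bacterial”, “1×10⁶” for “1×10⁸”, “48” for “24”, “28” for “37”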

Aspergillus niger [3] = assay: Antifungal activity against Aspergillus niger using 100 uL of test compound after 48 hrs by agar well diffusion method; assay type: functional
Method in brief: as §1, with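 “Sabouraud dextrose” for “Nutrient”, “yeast or fungal” for “bacterial”, “1×10⁶” for “1×10⁸”, “48” for “24”, “28” for “37”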

Priestia megaterium [4] = assay: Antibacterial activity against Bacillus megaterium ATCC 9885 after 24 hrs by two fold serial dilution method; assay type: functional; settings: ATCC 9885, 24 h
Saccharomyces cerevisiae [5] = assay: Antifungal activity against Saccharomyces cerevisiae after 48 hrs by two fold serial dilution method; assay type: functional
Method in brief: (§2)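 Two-fold serial broth dilution in a suitable broth, run only on compounds giving inhibition zones of at least 16 mm. Final concentrations were […]. Each 5 mL received 0.1 mL inoculum and was incubated 48 h at 28 °C. MIC was the lowest concentration without growth.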

Klebsiella pneumoniae [6] = assay: Antibacterial activity against Klebsiella pneumoniae ATCC 13883 after 24 hrs by two fold serial dilution method; assay type: functional
[7] = Antioxidant activity assessed as DPPH free radical scavenging activity by spectrophotometric assay; assay type: physicochemical
Method in brief: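 Sample solutions at several concentrations were added to 0.004% DPPH in methanol and incubated 60 min in the dark. Absorbance was read at 517 nm against a blank. Inhibition % = (A_blank − A_sample)/A_blank × 100, where the control contained all reagents except the test compound.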

Staphylococcus aureus [8] = assay: Antibacterial activity against Staphylococcus aureus ATCC 29213 using 100 uL of test compound after 24 hrs by agar well diffusion method; assay type: functional; method in brief: as §1
Escherichia coli [9] = assay: Antibacterial activity against Escherichia coli ATCC 25922 using 100 uL of test compound after 24 hrs by agar well diffusion method; assay type: functional; method in brief: as §1
Micrococcus luteus [10] = assay: Antibacterial activity against Sarcina lutea after 24 hrs by two fold serial dilution method; assay type: functional
Micrococcus luteus [11] = assay: Antibacterial activity against Sarcina lutea using 100 uL of test compound after 24 hrs by agar well diffusion method; assay type: functional; method in brief: as §1
Bacillus subtilis [12] = assay: Antibacterial activity against Bacillus subtilis ATCC 6633 using 100 uL of test compound after 24 hrs by agar well diffusion method; assay type: functional; method in brief: as §1
Pseudomonas aeruginosa [13] = assay: Antibacterial activity against Pseudomonas aeruginosa ATCC 27953 after 24 hrs by two fold serial dilution method; assay type: functional
Bacillus subtilis [14] = assay: Antibacterial activity against Bacillus subtilis ATCC 6633 after 24 hrs by two fold serial dilution method; assay type: functional
Escherichia coli [15] = assay: Antibacterial activity against Escherichia coli ATCC 25922 after 24 hrs by two fold serial dilution method; assay type: functional; settings: ATCC 25922, 24 h
Candida albicans [16] = assay: Antifungal activity against Candida albicans NRRL Y-477 after 48 hrs by two fold serial dilution method; assay type: functional; method in brief: as §2
Aspergillus niger [17] = assay: Antifungal activity against Aspergillus niger after 48 hrs by two fold serial dilution method; assay type: functional; method in brief: as §2
Klebsiella pneumoniae [18] = assay: Antibacterial activity against Klebsiella pneumoniae ATCC 13883 using 100 uL of test compound after 24 hrs by agar well diffusion method; assay type: functional; method in brief: as §1
Staphylococcus aureus [19] = assay: Antibacterial activity against Staphylococcus aureus ATCC 29213 after 24 hrs by two fold serial dilution method; assay type: functional; settings: ATCC 29213, 24 h
Candida albicans [20] = assay: Antifungal activity against Candida albicans NRRL Y-477 using 100 uL of test compound after 48 hrs by agar well diffusion method; assay type: functional
Method in brief: as §1, with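 “Sabouraud dextrose” for “Nutrient”, “yeast or fungal” for “bacterial”, “1×10⁶” for “1×10⁸”, “48” for “24”, “28” for “37”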

Priestia megaterium [21] = assay: Antibacterial activity against Bacillus megaterium ATCC 9885 using 100 uL of test compound after 24 hrs by agar well diffusion method; assay type: functional; method in brief: as §1

O=C(Cn1cc(COC(Cc2cn(CC(=O)c3ccc(Br)cc3)nn2)c2ccc(S(=O)(=O)c3ccccc3)cc2)nn1)c1ccc(Br)cc1 (centres undefined)
diameter of the inhibition zone (DIZ) (Pseudomonas aeruginosa [1]): inactive
diameter of the inhibition zone (DIZ) (Saccharomyces cerevisiae [2]): 20 mm
diameter of the inhibition zone (DIZ) (Aspergillus niger [3]): 20 mm
MIC (Priestia megaterium [4]): 200 µg/mL (≈ 249 µM)
MIC (Saccharomyces cerevisiae [5]): 200 µg/mL (≈ 249 µM)
MIC (Klebsiella pneumoniae [6]): inactive
IC50 [7]: 150 µg/mL (≈ 186 µM)
diameter of the inhibition zone (DIZ) (Staphylococcus aureus [8]): 17 mm
diameter of the inhibition zone (DIZ) (Escherichia coli [9]): 17 mm
MIC (Micrococcus luteus [10]): 200 µg/mL (≈ 249 µM)
diameter of the inhibition zone (DIZ) (Micrococcus luteus [11]): 22 mm
diameter of the inhibition zone (DIZ) (Bacillus subtilis [12]): 17 mm
MIC (Pseudomonas aeruginosa [13]): inactive
MIC (Bacillus subtilis [14]; ATCC 6633, 24 h): 200 µg/mL (≈ 249 µM)
MIC (Escherichia coli [15]): 200 µg/mL (≈ 249 µM)
MIC (Candida albicans [16]; NRRL Y-477, 48 h): 200 µg/mL (≈ 249 µM)
MIC (Aspergillus niger [17]): 200 µg/mL (≈ 249 µM)
diameter of the inhibition zone (DIZ) (Klebsiella pneumoniae [18]): inactive
MIC (Staphylococcus aureus [19]): 200 µg/mL (≈ 249 µM)
diameter of the inhibition zone (DIZ) (Candida albicans [20]): 21 mm
diameter of the inhibition zone (DIZ) (Priestia megaterium [21]): 20 mm

O=C(Cn1cc(COC(Cc2cn(CC(=O)c3ccccc3)nn2)c2ccc(S(=O)(=O)c3ccccc3)cc2)nn1)c1ccccc1 (centres undefined)
diameter of the inhibition zone (DIZ) (Pseudomonas aeruginosa [1]): 23 mm
diameter of the inhibition zone (DIZ) (Saccharomyces cerevisiae [2]): 22 mm
diameter of the inhibition zone (DIZ) (Aspergillus niger [3]): 20 mm
MIC (Priestia megaterium [4]): 200 µg/mL (≈ 309 µM)
MIC (Saccharomyces cerevisiae [5]): 200 µg/mL (≈ 309 µM)
MIC (Klebsiella pneumoniae [6]; ATCC 13883, 24 h): 100 µg/mL (≈ 155 µM)
IC50 [7]: 175 µg/mL (≈ 271 µM)
diameter of the inhibition zone (DIZ) (Staphylococcus aureus [8]): 24 mm
diameter of the inhibition zone (DIZ) (Escherichia coli [9]): 20 mm
MIC (Micrococcus luteus [10]): 100 µg/mL (≈ 155 µM)
diameter of the inhibition zone (DIZ) (Micrococcus luteus [11]): 24 mm
diameter of the inhibition zone (DIZ) (Bacillus subtilis [12]): 17 mm
MIC (Pseudomonas aeruginosa [13]): 100 µg/mL (≈ 155 µM)
MIC (Bacillus subtilis [14]; ATCC 6633, 24 h): 200 µg/mL (≈ 309 µM)
MIC (Escherichia coli [15]): 200 µg/mL (≈ 309 µM)
MIC (Candida albicans [16]; NRRL Y-477, 48 h): 200 µg/mL (≈ 309 µM)
MIC (Aspergillus niger [17]): 200 µg/mL (≈ 309 µM)
diameter of the inhibition zone (DIZ) (Klebsiella pneumoniae [18]): 15 mm
MIC (Staphylococcus aureus [19]): 100 µg/mL (≈ 155 µM)
diameter of the inhibition zone (DIZ) (Candida albicans [20]): 23 mm
diameter of the inhibition zone (DIZ) (Priestia megaterium [21]): 20 mm

CC(Cc1cn(CC(=O)c2ccc(Br)cc2)nn1)(OCc1cn(CC(=O)c2ccc(Br)cc2)nn1)c1ccc(S(=O)(=O)c2ccccc2)cc1 (centres undefined)
diameter of the inhibition zone (DIZ) (Pseudomonas aeruginosa [1]): 26 mm
diameter of the inhibition zone (DIZ) (Saccharomyces cerevisiae [2]): 14 mm
diameter of the inhibition zone (DIZ) (Aspergillus niger [3]): 32 mm
MIC (Priestia megaterium [4]): 100 µg/mL (≈ 122 µM)
MIC (Saccharomyces cerevisiae [5]): inactive
MIC (Klebsiella pneumoniae [6]; ATCC 13883, 24 h): 100 µg/mL (≈ 122 µM)
IC50 [7]: Not Active
diameter of the inhibition zone (DIZ) (Staphylococcus aureus [8]): 24 mm
diameter of the inhibition zone (DIZ) (Escherichia coli [9]): 24 mm
MIC (Micrococcus luteus [10]): 100 µg/mL (≈ 122 µM)
diameter of the inhibition zone (DIZ) (Micrococcus luteus [11]): 24 mm
diameter of the inhibition zone (DIZ) (Bacillus subtilis [12]): 14 mm
MIC (Pseudomonas aeruginosa [13]): 100 µg/mL (≈ 122 µM)
MIC (Bacillus subtilis [14]): inactive
MIC (Escherichia coli [15]): 100 µg/mL (≈ 122 µM)
MIC (Candida albicans [16]): inactive
MIC (Aspergillus niger [17]): 25 µg/mL (≈ 30.5 µM)
diameter of the inhibition zone (DIZ) (Klebsiella pneumoniae [18]): 26 mm
MIC (Staphylococcus aureus [19]): 100 µg/mL (≈ 122 µM)
diameter of the inhibition zone (DIZ) (Candida albicans [20]): 15 mm
diameter of the inhibition zone (DIZ) (Priestia megaterium [21]): 23 mm

O=C(Cn1cc(CC(O)c2ccc(S(=O)(=O)c3ccccc3)cc2)nn1)c1ccc(Br)cc1 (centres undefined)
diameter of the inhibition zone (DIZ) (Pseudomonas aeruginosa [1]): 25 mm
diameter of the inhibition zone (DIZ) (Saccharomyces cerevisiae [2]): 17 mm
diameter of the inhibition zone (DIZ) (Aspergillus niger [3]): 30 mm
MIC (Priestia megaterium [4]): 200 µg/mL (≈ 380 µM)
MIC (Saccharomyces cerevisiae [5]): 200 µg/mL (≈ 380 µM)
MIC (Klebsiella pneumoniae [6]; ATCC 13883, 24 h): 100 µg/mL (≈ 190 µM)
IC50 [7]: 500 µg/mL (≈ 950 µM)
diameter of the inhibition zone (DIZ) (Staphylococcus aureus [8]): 22 mm
diameter of the inhibition zone (DIZ) (Escherichia coli [9]): 22 mm
MIC (Micrococcus luteus [10]): 200 µg/mL (≈ 380 µM)
diameter of the inhibition zone (DIZ) (Micrococcus luteus [11]): 20 mm
diameter of the inhibition zone (DIZ) (Bacillus subtilis [12]): 14 mm
MIC (Pseudomonas aeruginosa [13]): 100 µg/mL (≈ 190 µM)
MIC (Bacillus subtilis [14]): inactive
MIC (Escherichia coli [15]): 200 µg/mL (≈ 380 µM)
MIC (Candida albicans [16]; NRRL Y-477, 48 h): 200 µg/mL (≈ 380 µM)
MIC (Aspergillus niger [17]): 50 µg/mL (≈ 95 µM)
diameter of the inhibition zone (DIZ) (Klebsiella pneumoniae [18]): 24 mm
MIC (Staphylococcus aureus [19]): 200 µg/mL (≈ 380 µM)
diameter of the inhibition zone (DIZ) (Candida albicans [20]): 20 mm
diameter of the inhibition zone (DIZ) (Priestia megaterium [21]): 19 mm
